# Tb hexokinase – T. brucei hexokinase 1 inhibition; inhibition, % at 10 µM; 220,000 tested, 0.11% active; recombinant TbHK1, G6PDH-coupled NADH A340; AID 1430;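 active means inhibition of 50% or more in the single-dose primary screen; inactive means inhibition below 50%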
# p47phox inh – p47phox (human) inhibition; inhibition, % at 24.7 µM; 220,000 tested, 0.53% active; p47phox/p22phox peptide binding, fluorescence polarization, 2 h;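 active means inhibition above about 30%, limit read from the data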;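 further: 0% = p47phox with labelled peptide and 100% = labelled peptide alone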
# Mdm2 ligase inh – blocks human Mdm2 ubiquitin ligase activity | Q00987 | cell-based MDM2 ubiquitination luciferase reporter, 2 h; 0 = plate control, 100 = twice control, blank-subtracted | signal enhancement, % at 5 µM | 210,000 tested, 0.11% active | AID 1230;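 active means signal enhancement of 30% or more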;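 further: luminescence tracks abundance of the self-degrading MDM2-luciferase fusion protein; higher signal means inhibition of MDM2 E3 ligase activity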
#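 System: stable MDM2–luciferase fusion reporter cells / Input: 2000 cells seeded into each well / Schedule: 4 h settle plus 2 h compound, 37 °C / Compound: single-point 5 µM / Buffer or medium: cells held in DMEM / Benchmarks: control and blank well means / Evaluation: percent signal gain over controls, blank-subtracted / Measured by: luciferase luminescence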
# Rad51 HR inh – blocks human Rad51 in homologous recombination. Q06609. hRad51 DNA strand exchange, fluorescence dequenching. inhibition, % at 10 µM. 200,000 tested, 0.085% active. AID 1385;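 active means inhibition above 40% at the single screening dose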;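 further: 0% = DMSO control wells and 100% = blanks with heterologous ssDNA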
# Target sequence (Q06609 whole entry, looked up): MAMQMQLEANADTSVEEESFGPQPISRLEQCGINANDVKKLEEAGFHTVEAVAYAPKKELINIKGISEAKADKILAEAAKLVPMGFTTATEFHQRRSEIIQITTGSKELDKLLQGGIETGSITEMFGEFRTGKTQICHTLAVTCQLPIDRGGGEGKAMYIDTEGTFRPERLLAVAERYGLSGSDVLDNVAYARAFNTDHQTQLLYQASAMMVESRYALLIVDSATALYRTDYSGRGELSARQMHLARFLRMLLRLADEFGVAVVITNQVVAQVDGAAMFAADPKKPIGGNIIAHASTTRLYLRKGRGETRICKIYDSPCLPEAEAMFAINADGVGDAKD
#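 material = hRad51 filaments on single-stranded DNA | reagent = Donor/quencher-labelled 47-bp dsDNA substrate | compound = 10 µM final, single point | schedule = strand-exchange reaction 15 min at room temperature | measured by = fluorescein emission 520 nm, excitation 485 nm | read-out basis = % inhibition versus plate control and blank means | benchmarks = plate controls and plate blanks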
# G6PDH ctr – counter-screen for TbHK1 inhibitors: Leuconostoc G6PDH inhibition; 210 tested, 7% active; purified G6PDH, NADH absorbance, 1 h; inhibition, % at 10 µM; AID 2516; shares compounds with Tb hexokinase;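 active means at least 50% inhibition in the glucose-6-phosphate dehydrogenase coupled counterscreen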
# TbHK1 rescreen – T. brucei hexokinase 1 inhibition, rescreen; shares compounds with Tb hexokinase; inhibition, % at 10 µM; recombinant TbHK1, G6PDH-coupled NADH A340 absorbance; 210 tested, 10% active; AID 2560;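 active means inhibition of at least 50% in both of the two screening runs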;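 further: 0% and 100% set by the maximum and minimum signal control wells on each plate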
# * marks the source's active call; other numbers are inactive results; i = inactive; . = no result shown; ! = not active in a repeat. This is a sample that favours compounds with a hit; in the whole collection about 0.75% have one here.
SMILES,Tb hexokinase,p47phox inh,Mdm2 ligase inh,Rad51 HR inh,others
COc1ccc(Nc2nc(C(=O)N3CCc4ccccc4C3)cs2)cc1,4,6,33*,-2,
C/C(Cl)=C/Cn1c(=O)c2c(nc(Br)n2Cc2ccccc2)n(C)c1=O,58*,-11,-11,4,G6PDH ctr=-5;TbHK1 rescreen=4
C(=N\n1cnnc1)/c1ccc(N2CCOCC2)s1,-16,43*,-32,-12,
COc1ccc(C2(C)NC(=O)N(Cc3cc(Cl)cc4c3OCOC4)C2=O)cc1OC (stereo not drawn),53*,-3,0,1,G6PDH ctr=-8;TbHK1 rescreen=-1
O=C(N/N=C\c1ccc(Cl)s1)c1cccs1,-60,-19,31*,-6,
Cc1c(C(=O)Oc2ccc(-c3cnc4ccccc4n3)cc2)cccc1[N+](=O)[O-],-17,17,-26,1,
Cc1cccc(C(=O)NC(=S)NNC(=O)c2ccc(Cl)cc2)c1,62*,-9,-5,5,G6PDH ctr=-44;TbHK1 rescreen=-39
CCN(CCn1cccn1)Cc1c(C(=O)N2CCCCCCC2)nc2ccc(Cl)cn12,-5,-13,-7,-2,
Cc1nnsc1-c1onc(C)c1C(=O)O/N=C/c1ccc(Cl)cc1,-2,-13,-16,-5,
Cc1ccccc1N=Nc1ccc(O)c2ncccc12,64*,-4,17,0,G6PDH ctr=-4;TbHK1 rescreen=-8
O=C1CC(C(=O)NCc2ccccc2)C2(CCCC2)O1 (stereo not drawn),55*,-14,-5,0,G6PDH ctr=1;TbHK1 rescreen=2
O=C(Cn1cc2c(n1)CCCC2)NCc1ccccn1,-4,49*,-10,-2,
c1cc(-c2nnc(-c3ccncc3)o2)ccn1,74*,-4,-28,2,G6PDH ctr=-7;TbHK1 rescreen=-7
CN1CCN(C2=Nc3ccccc3Oc3ccc(Cl)cc32)CC1,-23,38*!,.,-1,
COc1ccc(-c2ccc(=O)n(CC(=O)NC3CCc4ccccc43)n2)cc1OC (stereo not drawn),-9,5,-16,-3,
CC1CCCCN1C(=O)C12CCC(C)(/C(=N/O)C1)C2(C)C (stereo not drawn),1,37*,-1,12,
COc1ccccc1C(=O)OCC(=O)Nc1cc(S(=O)(=O)N2CCOCC2)ccc1N1CCCC1,3,4,3,3,
Cc1cc(C)n(CC(=O)NCc2cc(-c3nn(C)c(=O)c4ccccc34)ccc2C)n1,3,-16,-18,-3,
COc1ccccc1NC(=O)c1ccc(CN2CCOCC2)cc1,-4,66*,-6,-1,
CCCCCCn1c(N2CCN(c3cccc(Cl)c3)CC2)nc2c1c(=O)[nH]c(=O)n2C,59*,-11,7,-6,G6PDH ctr=-50;TbHK1 rescreen=14
COc1ccc(CNC(=O)C/C(C)=N/NC(=O)COc2ccc(C)cc2Br)cc1,3,-1,5,.,
CCOC(=O)c1c(C)nc2sc3c(=O)n(-c4ccc(C(C)=O)cc4)nnc3c2c1-c1ccc(Cl)cc1,-19,60*,-8,2,
COc1ccc(/C=N/NC(=O)c2nn(-c3ccccc3)c(=O)c3c(N)scc23)cc1,-16,-4,-4,-5,
O=C(Nc1ccc(Cl)cc1Cl)NC1CCN(S(=O)(=O)c2ccc(F)cc2)CC1,-4,-14,.,0,
COc1ccccc1N(C)S(=O)(=O)c1ccc(C(=O)OCC(=O)NCc2cccs2)cc1,-6,-7,.,28,
SMILES,Tb hexokinase,p47phox inh,Mdm2 ligase inh,Rad51 HR inh,others
CC(C)Oc1ccc(/C=N/NC(=O)c2ccc(N(Cc3ccccc3)S(C)(=O)=O)cc2)cc1,-4,-8,-6,.,
CC1CN(C(=O)COC(=O)c2ccc(Cl)nc2)CC(C)O1 (stereo not drawn),-5,-3,-7,-3,
Cc1ccc2[nH]c3c(c2c1)CN(C(=O)CN1c2ccc(F)cc2CCC1C)CC3 (stereo not drawn),-8,196*,-1,-12,
CSC(=S)N/N=C/c1ccccc1,-28,-10,-12,-1,
Cn1c(=O)[nH]c(=O)c2c1nc(N1CCCCC1)n2CCOc1ccccc1,55*,-2,-15,6,G6PDH ctr=4;TbHK1 rescreen=2
COc1cccc2c(=O)c(C(=O)NCc3cccs3)c[nH]c12,53*,-15,-17,4,G6PDH ctr=-13;TbHK1 rescreen=-22
O=C(C1CCCCC1)N1CCN(c2ccnc3cc(Cl)ccc23)CC1,-12,-10,-1,-10,
COc1ccc(-c2nnn(CC(=O)NCc3ccccc3)n2)cc1OC,0,-12,.,4,
O=C(c1cccc(Cl)c1)N1CCC(=O)N(C(CO)Cc2ccccc2)CC1 (stereo not drawn),.,.,.,-6,
COc1ccc(C(C)=O)cc1COC(=O)CNC(=O)c1ccc(F)cc1,1,-14,3,5,
CCOC(=O)c1c(C)c(C(=O)NCc2cccnc2)c(C)n1C,63*,-13,-3,-3,G6PDH ctr=-2;TbHK1 rescreen=1
CN(C)CCn1c(=O)n(-c2cccc(Cl)c2)c(=O)c2c3c(sc21)CCCCC3,-8,-18,-4,-10,
C=CCNC(=O)c1onc(CSc2cccc(OC)c2)c1C(=O)O,-6,32*,-11,1,
Cn1nc(N)c2c(-c3ccccc3)c(C#N)c(N)nc21,-19,-3,-6,3,
CC(C)C1=Nc2cccc3cccc(c23)N1,-12,150*,-1,.,
NC(=O)C1CCN(C(=O)CN(c2cccc(C(F)(F)F)c2)S(=O)(=O)c2ccccc2)CC1,52*,-6,-25,-1,G6PDH ctr=-7;TbHK1 rescreen=0
CCOc1cccc2c1OC1(C)CC2NC(=O)N1c1cccc(F)c1 (stereo not drawn),57*,9,2,.,G6PDH ctr=-5;TbHK1 rescreen=-1
O=C(OC1CCCCC1)c1ccc2c(c1)C1C=CCC1C(C(=O)O)N2 (stereo not drawn),16,39*,-10,.,
COc1ccc(N2C(=O)CCC(C(=O)NCCN3CCOCC3)C2c2ccc(OC)c(OC)c2)cc1 (stereo not drawn),1,-12,-10,-4,
COc1cccc(C(=O)N2CCSC2=S)c1,57*,-14,-16,1,G6PDH ctr=-18;TbHK1 rescreen=-6
C/C(=C/CCC(C)[C@H]1CC[C@@]2(C)C3=C(CC[C@]12C)[C@@]1(C)CCC(=O)C(C)(C)[C@@H]1CC3)C(=O)O (stereo partly drawn),67*,0,.,-7,G6PDH ctr=-42;TbHK1 rescreen=86*
O=C1CN(C(=O)Cn2ncc(Cl)c(Cl)c2=O)c2ccccc2N1,-8,-12,-11,5,
COc1ccc(/C=C2\SC(=S)N(CCCC(=O)NNC(=O)c3ccccc3O)C2=O)cc1,2,4,-14,1,
Cn1c(SCc2cccc(F)c2)nnc1-c1ccccn1,55*,-1,-24,3,G6PDH ctr=-8;TbHK1 rescreen=-2
Cc1ccc(CNC(=O)CSCc2ccccc2)cc1,-1,2,-9,4,
COc1ccc(CC/C(=N\O)C2(O)CCCCC2)cc1,74*,-1,-23,-2,G6PDH ctr=-4;TbHK1 rescreen=4
O=C(O)c1ccc(N2C(=O)/C(=C/C=C/c3ccccc3)SC2=S)cc1,5,-4,-6,2,

# Bioassay records: PubChem BioAssay, several laboratories
